Test results as given in paper PMC5055850 (Bioorganic & medicinal chemistry, 2016).
Read-outs that look alike come from different tables or passages of the source.

How the values were obtained:
Type in all cases: cell-based
[1] = tested on: human polymorphonuclear neutrophils (hPMN); assay: Ca2+ flux assay in human neutrophils; conditions: for EC50: Homo sapiens, Polymorphonuclear neutrophil, read-out: hPMN EC50
Summary of the method: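 Neutrophils from healthy donors' blood, purified by dextran sedimentation, Histopaque 1077 gradient and hypotonic red-cell lysis (>95% pure, >98% viable). Cells in HBSS− with 10 mM HEPES were loaded with Fluo-4 AM (1.25 µg/mL final) for 30 min at 37 °C, then plated at 2 × 10^5 cells/well. Fluorescence (485/538 nm) read every 5 s for 240 s at room temperature. Peak change normalized to 5 nM fMLF. EC50 from 5–6-point nonlinear regression, three experiments.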

[2] = biological target: T1, FPR1 (Homo sapiens, UniProt P21462); assay: Ca2+ flux assay in FPR1-HL60 cells; conditions: for Emax: read-out: FPR1-HL60 Efficacy
T1 sequence (P21462 1-350): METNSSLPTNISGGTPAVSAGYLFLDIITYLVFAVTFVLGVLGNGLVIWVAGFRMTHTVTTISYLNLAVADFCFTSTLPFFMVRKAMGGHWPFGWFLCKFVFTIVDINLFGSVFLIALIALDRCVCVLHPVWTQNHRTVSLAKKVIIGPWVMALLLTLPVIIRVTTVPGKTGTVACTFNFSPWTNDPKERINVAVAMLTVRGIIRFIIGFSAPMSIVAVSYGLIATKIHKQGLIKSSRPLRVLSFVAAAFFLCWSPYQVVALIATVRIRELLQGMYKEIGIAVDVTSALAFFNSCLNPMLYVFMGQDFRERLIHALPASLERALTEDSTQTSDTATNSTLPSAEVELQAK
Summary of the method: (§1)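 FPR1-, FPR2- or FPR3-transfected HL-60 cells grown in RPMI 1640 with 10% heat-inactivated FCS, 10 mM HEPES and G418 (1 mg/mL). Cells loaded with Fluo-4 AM (1.25 µg/mL final) for 30 min at 37 °C in the dark, then 2 × 10^5 cells/well. Fluorescence (ex 485/em 538 nm) read every 5 s for 240 s at room temperature. Peak rise over baseline normalized to 5 nM fMLF (FPR1) or 5 nM WKYMVm (FPR2, FPR3). EC50 from 5–6-point nonlinear fits, three independent experiments.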

[3] = biological target: T2, FPR2 (Homo sapiens, UniProt P25090); assay: Ca2+ flux assay in FPR2-HL60 cells; conditions: for EC50: HL-60 cells transfected with FPR2; for Emax: read-out: FPR2-HL60 Efficacy
T2 sequence (P25090 1-351): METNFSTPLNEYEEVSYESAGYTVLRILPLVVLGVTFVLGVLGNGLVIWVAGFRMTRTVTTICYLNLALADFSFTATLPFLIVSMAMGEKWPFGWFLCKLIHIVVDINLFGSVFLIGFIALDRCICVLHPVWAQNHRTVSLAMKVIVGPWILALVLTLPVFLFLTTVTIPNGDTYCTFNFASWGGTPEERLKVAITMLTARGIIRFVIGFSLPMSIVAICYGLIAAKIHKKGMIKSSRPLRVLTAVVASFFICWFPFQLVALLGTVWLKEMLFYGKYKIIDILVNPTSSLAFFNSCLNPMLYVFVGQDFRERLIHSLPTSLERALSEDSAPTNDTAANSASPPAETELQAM
Summary of the method: as §1

[4] = biological target: T3, FPR3 (Homo sapiens, UniProt P25089); assay: Ca2+ flux assay in FPR3-HL60 cells; conditions: for FPR3-HL60 Efficacy: % of the response induced by 5 nM WKYMVm
T3 sequence (P25089 1-353): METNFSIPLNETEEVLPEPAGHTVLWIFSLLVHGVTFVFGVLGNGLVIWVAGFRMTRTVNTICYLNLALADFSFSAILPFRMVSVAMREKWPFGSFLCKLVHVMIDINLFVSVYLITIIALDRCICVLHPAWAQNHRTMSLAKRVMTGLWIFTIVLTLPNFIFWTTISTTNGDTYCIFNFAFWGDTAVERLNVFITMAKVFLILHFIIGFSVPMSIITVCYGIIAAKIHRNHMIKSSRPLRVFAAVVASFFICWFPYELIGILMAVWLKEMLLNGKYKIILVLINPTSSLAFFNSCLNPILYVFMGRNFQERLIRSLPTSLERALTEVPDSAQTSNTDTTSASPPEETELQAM
Summary of the method: as §1

[5] = tested on: human neutrophils; assay: Cell migration; conditions: Neutrophil, 1 h, read-out: EC50 in migration assay
Summary of the method: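 Human neutrophils at 2 × 10^6 cells/mL in HBSS with 2% FBS, placed above a 5.0 µm polycarbonate membrane. Lower wells held test compound, DMSO (negative control) or 1 nM fMLF (positive control). Migration ran 60 min at 37 °C, 5% CO2. Migrated cells counted by ATP luminescence against neutrophil standard curves and expressed as % of spontaneous migration. EC50 from 5–6-point nonlinear fits; mean ± SD, three donors.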

[6] = tested on: mouse polymorphonuclear neutrophils (mPMN); assay: Ca2+ flux assay in mouse neutrophils; conditions: for mPMN Efficacy: % of the response induced by 5 nM WKYMVm; for EC50: read-out: mPMN EC50
Summary of the method: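 Neutrophils taken from BALB/c mouse tibia and femur bone marrow. Isolated on a 45/50/55/62/81% Percoll gradient (1600g, 30 min, 10 °C), then Histopaque 1119 to remove red cells, and kept in HBSS−. Ca2+ fluorescence (485/538 nm) monitored every 5 s for 240 s at room temperature after compound addition. Maximal change over baseline normalized to 5 nM WKYMVm. EC50 from 5–6-point nonlinear regression, three independent experiments.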

[7] = biological target: T4, mouse Fpr1 (Mus musculus, UniProt P33766); assay: Ca2+ flux assay in mFpr1-RBL cells; conditions: for mFpr1-RBL Efficacy: % of the response induced by 5 nM WKYMVm
T4 sequence (P33766 1-364): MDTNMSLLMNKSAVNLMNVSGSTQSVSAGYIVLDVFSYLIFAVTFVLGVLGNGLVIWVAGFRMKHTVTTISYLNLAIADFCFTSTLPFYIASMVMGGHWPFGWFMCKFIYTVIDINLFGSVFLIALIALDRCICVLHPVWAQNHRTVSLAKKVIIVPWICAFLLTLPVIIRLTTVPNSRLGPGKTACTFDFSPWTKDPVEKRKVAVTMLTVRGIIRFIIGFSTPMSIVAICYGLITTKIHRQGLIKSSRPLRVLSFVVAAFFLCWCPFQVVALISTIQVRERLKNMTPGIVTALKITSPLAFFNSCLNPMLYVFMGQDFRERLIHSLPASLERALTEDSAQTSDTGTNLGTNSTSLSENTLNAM
Summary of the method: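 RBL-2H3 cells carrying mouse Fpr1 were grown in DMEM with 20% FBS, 10 mM HEPES and G418 (250 µg/ml). Cells were loaded with Fluo-4 AM (1.25 µg/mL final, 30 min, 37 °C, dark) and plated at 2 × 10^5 cells/well. Fluorescence (485/538 nm) was read every 5 s for 240 s at room temperature after compound addition. Maximal rise over baseline normalized to 5 nM WKYMVm. EC50 from 5–6-point nonlinear fits, three experiments.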

[8] = biological target: T5, mouse Fpr2 (Mus musculus, UniProt O88536); assay: Ca2+ flux assay in mFpr2-RBL cells; conditions: for mFpr2-RBL Efficacy: % of the response induced by 5 nM WKYMVm
T5 sequence (O88536 1-351): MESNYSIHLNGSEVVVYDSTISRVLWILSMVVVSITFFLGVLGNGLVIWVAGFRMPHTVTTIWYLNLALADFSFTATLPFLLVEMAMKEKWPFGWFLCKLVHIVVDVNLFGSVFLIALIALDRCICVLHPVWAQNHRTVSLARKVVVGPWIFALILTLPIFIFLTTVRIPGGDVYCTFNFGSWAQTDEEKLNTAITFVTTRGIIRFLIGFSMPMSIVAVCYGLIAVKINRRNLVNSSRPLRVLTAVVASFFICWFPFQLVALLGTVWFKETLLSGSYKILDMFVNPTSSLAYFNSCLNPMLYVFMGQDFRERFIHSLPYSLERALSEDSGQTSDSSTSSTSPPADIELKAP
Summary of the method: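 RBL-2H3 cells stably expressing mouse Fpr2, grown in DMEM with 20% FBS, 10 mM HEPES and G418. Fluo-4 AM loaded (1.25 µg/mL final, 30 min, 37 °C, dark) in HBSS− with HEPES, then resuspended in HBSS with HEPES at 2 × 10^5 cells/well. Fluorescence (485/538 nm) read every 5 s for 240 s at room temperature. Peak rise over baseline was taken and EC50 fitted from 5–6-point curves. Mean of three experiments.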

[9] = Mus musculus, Polymorphonuclear neutrophil
[10] = % of the response induced by 5 nM fMLF

| Compound | EC50 [1] [nM] | EC50 [2] [nM] | Emax [2] [%] | EC50 ([3]; FPR2-HL60 EC50, Ca2+ flux) [nM] | Emax [3] [%] | EC50 [4] [nM] | FPR3-HL60 Efficacy [4] [%] | EC50 [5] [nM] | mPMN Efficacy [6] [%] | EC50 [6, 9] [nM] | EC50 [7] [nM] | mFpr1-RBL Efficacy [7] [%] | EC50 [8] [nM] | mFpr2-RBL Efficacy [8] [%] | other results |
| --- | --- | --- | --- | --- | --- | --- | --- | --- | --- | --- | --- | --- | --- | --- | --- |
| COc1ccc(Nc2c(-c3ccn(C)n3)c(C)nn(CC(=O)Nc3ccc(Br)cc3)c2=O)cc1 [Compound 27b, N-(4-Bromophenyl)-2-[5-(4-methoxyphenylamino)-3-methyl-4-(1-methyl-1H-pyrazol-3-yl)-6-oxo-6H-pyridazin-1-yl]acetamide] | 300 ± 44 | 4000 ± 890 | 115 | 35 ± 100 | 120 | 670 ± 220 | 110 | 450 ± 170 | 80 | 6000 ± 1900 | 18500 ± 4100 | 25 | 18300 ± 3800 | 35 |  |
| C=Cc1c(C)nn(CC(=O)Nc2ccc(Br)cc2)c(=O)c1Nc1cccc(OC)c1 [Compound 15, N-(4-Bromophenyl)-2-[5-(3-methoxyphenylamino)-3-methyl-6-oxo-4-vinylpyridazin-1(6H)-yl]acetamide] | 840 ± 180 | 230 ± 70 | 120 | 110 ± 14 | 105 | 6000 ± 2100 | 75 | 1200 ± 240 | 30 | 22800 ± 6400 |  |  |  |  |  |
| COc1cccc(Nc2c(-c3ccn(C)n3)c(C)nn(CC(=O)Nc3ccc(Br)cc3)c2=O)c1 [Compound 27a, N-(4-Bromophenyl)-2-[5-(3-methoxyphenylamino)-3-methyl-4-(1-methyl-1H-pyrazol-3-yl)-6-oxo-6H-pyridazin-1-yl]acetamide] | 590 ± 210 | 3600 ± 280 | 130 | 590 ± 180 | 90 |  |  | 1100 ± 220 |  |  |  |  |  |  |  |
| Cc1nn(CC(=O)Nc2ccc(Br)cc2)c(=O)c(N)c1C(=O)C=CN(C)C [Compound 24] | 9300 ± 2300 | 5100 ± 1700 | 120 | 5700 ± 2300 | 50 |  |  |  | 50 | 13500 ± 3700 | 6700 ± 2100 | 55 | 9400 ± 2700 | 65 |  |
| COc1cccc(Nc2c(C(C)=O)c(C)nn(CC(=O)Nc3ccc(Br)cc3)c2=O)c1 [Compound 8a, 2-[4-Acetyl-5-(3-methoxyphenylamino)-3-methyl-6-oxopyridazin-1(6H)-yl]-N-(4-bromophenyl)acetamide] | 36 ± 7 |  | 185 |  | 60 | 210 ± 44 | 150 | 2200 ± 510 |  |  |  |  |  |  |  |
| 1-[(4-Bromophenylcarbamoyl)-methyl]-5-(3-methoxyphenylamino)-1,6-dihydro-3-methyl-6-oxopyridazine-4-carboxylate [Compound 20] |  |  |  |  |  |  | 75 |  | 100 |  |  | 50 |  |  | hPMN Efficacy [1, 10]: 155%; FPR1-HL60 Efficacy [2, 10]: 130%; EC50 ([2]; read-out: FPR1-HL60 EC50, Ca2+ flux, HL-60 cells transfected with FPR1): 600 ± 100 nM; FPR2-HL60 Efficacy ([3]; % of the response induced by 5 nM WKYMVm): 115%; EC50 ([3]; read-out: FPR2-HL60 EC50, Ca2+ flux): 3100 ± 780 nM; EC50 ([4]; read-out: FPR3-HL60 EC50, Ca2+ flux, HL-60 cells transfected with FPR3): 17100 ± 4300 nM; EC50 ([6]; Ca2+ flux, mouse bone marrow neutrophils): 1000 ± 340 nM; EC50 ([7]; read-out: mFpr1-RBL EC50, Ca2+ flux, RBL cells transfected with mouse Fpr1): 4700 ± 1300 nM |
